# Assay outcomes: PubChem BioAssay, several laboratories
# In the library only some 4% were active in any assay of this set; here they are far more common.
# OX1R antag-1 = antagonists of human orexin 1 receptor. O43613. CHO/OX1R cells, Fluo-8 calcium fluorescence, orexin A. inhibition, % at 5 µM. 330,000 tested, 0.43% active;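 active = inhibition above its plate's threshold, mean inhibition of all tested compounds on the plate plus 3 SD, cut at about 37% in these data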;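 also: 0% = orexin A challenge wells and 100% = SB-334867-A antagonist wells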
# Target sequence (O43613 whole entry, looked up): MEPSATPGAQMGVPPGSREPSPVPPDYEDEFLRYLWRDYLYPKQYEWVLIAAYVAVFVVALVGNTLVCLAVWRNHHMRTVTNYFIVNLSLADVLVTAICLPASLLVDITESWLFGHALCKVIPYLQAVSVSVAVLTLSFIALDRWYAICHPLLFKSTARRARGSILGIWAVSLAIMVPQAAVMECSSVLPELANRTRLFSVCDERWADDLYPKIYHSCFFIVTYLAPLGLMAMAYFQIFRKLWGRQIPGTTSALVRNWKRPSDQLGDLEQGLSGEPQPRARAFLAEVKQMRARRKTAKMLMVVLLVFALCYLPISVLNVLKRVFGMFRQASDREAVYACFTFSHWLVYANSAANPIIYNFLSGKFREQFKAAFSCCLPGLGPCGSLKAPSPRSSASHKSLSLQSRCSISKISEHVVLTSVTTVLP
# CHO parental Ca = signal in parental CHO cells, OX1R antagonist counter-screen; 330,000 tested, 0.63% active; AID 463079; inhibition, % at 5.6 µM; parental CHO-K1, ATP-induced calcium, Fluo-8 fluorescence;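 active = inhibition above that plate's mean sample inhibition plus 3 SD, cut at about 26% in these data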;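 also: 0% = ATP-challenged DMSO wells and 100% = DMSO wells without ATP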
#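 test system = CHO parental line | reagent = ATP stimulus | measured by = intracellular calcium via Fluo-8 no-wash fluorescent dye | control set = ATP and no-ATP DMSO wells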
# TAAR1 antagonist = antagonists of human TAAR1; Q96RJ0; CHO RD-HGA16 TAAR1, Fluo-8 calcium fluorescence, antagonist; inhibition, % at 3 µM; 360,000 tested, 1.5% active;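 active = inhibition above a per-plate cutoff, the mean inhibition of test compounds on that plate plus 3 SD, cut at about 49% in these data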;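 also: 0% = DMSO plus EC80 beta-PEA response and 100% = DMSO alone without agonist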
#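 Material: RD-HGA16 CHO cells with stable hTAAR1 and Gα16; Dosing: single nominal final test compound concentration of 3 µM; Schedule: seeding 17-24 h prior, 75-min 37 °C, 30-min RT dye loading; Detection: kinetic Fluo-8 calcium fluorescence measurement; Measure: % inhibition from peak post-agonist over basal fluorescence ratio; Benchmarks: vehicle and agonist controls.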
# NTR1 ag = activates human neurotensin receptor 1 | P30989 | NTR1-U2OS beta-arrestin-GFP spot imaging, agonist mode | activation, % at 20 µM | 330,000 tested, 0.17% active;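 active = activation at or above 40% of the spot to cytoplasm intensity ratio, with at least 20 cells analyzed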;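 also: 0% = DMSO without peptide and 100% = 100 nM NTR1 peptide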
# TAAR1 agonist = human TAAR1 agonism | 360,000 tested, 0.99% active | Q96RJ0 | AID 624467 | activation, % at 3 µM | CHO RD-HGA16 TAAR1, Fluo-8 calcium fluorescence; vehicle wells 0%, saturating PEA agonist 100%;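 active = activation above the mean activation of all test compounds in the run plus 3 SD, cut at about 38% in these data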
#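 Test system: RD-HGA16 (CHO) cells co-expressing Gα16 and hTAAR1 / Benchmarks: DMSO vehicle as 0%, PEA at EC100 as 100% / Repeats: no replicates (n 1) / Measure: % activation from peak over basal fluorescence ratio, DMSO-to-PEA scaled / Timing: 17-24 h plating, Fluo-8 75 min 37 °C, 30 min RT / Technique: kinetic Fluo-8 calcium fluorescence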
# OX1R antag-2 = blocks the human orexin 1 receptor; OX1R-expressing cells, FRET antagonist read-out; inhibition, % at 6.6 µM; AID 485270; 330,000 tested, 1.8% active; in the data active = inhibition mostly above about 38%, no sharp cut-off; inactive = mostly below about 40%;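 also: 0% = agonist challenge alone and 100% = reference antagonist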
# NTR1 ag conf = confirmation of agonists of human NTR1 | 480 tested, 38% active | activation, % at 20 µM | AID 504550 | shares compounds with NTR1 ag | NTR1-U2OS beta-arrestin-GFP translocation imaging;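 active = mean activation at 20 µM of at least 40%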;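 also: 0% = DMSO without peptide and 100% = 100 nM NTR1 peptide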
# * hit, by the source's call; x = no result given.
SMILES,OX1R antag-1,CHO parental Ca,TAAR1 antagonist,NTR1 ag,TAAR1 agonist,OX1R antag-2,NTR1 ag conf
CCOC(=O)c1c(CSc2ccccc2)n(C)c2cc(Br)c(OC)c(O)c12,-25,-5,32,3,2,11,x
Cc1ccc(-c2nc(C(=O)NCCCN(C)C)cc3c2[nH]c2ccccc23)cc1,-15,-1,-13,3,-1,10,x
COc1ccc(Cl)cc1Nc1nc2ccc(C)cc2n2cnnc12,0,2,11,46*,0,9,31
Cc1sc(NC(=O)c2ccco2)nc1-c1ccc2c(c1)CC(C)N2C(=O)C1CC1 (stereo unspecified),9,-12,x,71*,x,26,66*
Cn1c(=O)oc2cc(S(=O)(=O)CCC(=O)Nc3ccccc3)ccc21,-14,-9,-2,0,2,-6,x
CC1=NNC(=O)/C1=C\c1cn(-c2ccccc2)nc1-c1cccs1,73*,63*,86*,83*,37,28,96*
CCCCn1c(N)c(-c2nc3ccccc3s2)c2c([N+](=O)[O-])nn(C)c(=O)c21,-19,-10,31,61*,9,6,5
COc1ccc(CCNS(=O)(=O)CCNC(=O)c2ccc(OC)cc2)cc1,-6,-27,-15,0,2,9,x
CCc1cc(C(=O)N(CC)CC(=O)Nc2ccc(OC)cc2)sc1C,-35,-21,-8,2,-1,2,x
Cc1ccc(S(=O)(=O)Nc2ccc(C(=O)N3CCCC3)cc2)cc1,-27,-4,-8,0,2,11,x
CC(=O)Nc1ccc(Nc2nc(C)c([N+](=O)[O-])c(Nc3ccccc3)n2)cc1,-17,-13,36,46*,5,32,28
O=C(CSc1nc2[nH]ncc2c(=O)[nH]1)NCc1ccccc1,-8,-6,-4,0,-1,7,x
Cc1cc(N2CCOCC2)ccc1/C=C\[N+](=O)[O-],21,13,16,40*,13,36,77*
Cc1ccc(CNC(=O)CNC(=O)c2ccco2)cc1,8,2,-16,0,6,-5,x
O=C(O)[C@@H]1C[C@@H](O)CN1,x,x,6,x,1,x,x
Cc1ccc2cc(C#N)c(N3CCCN(C(=O)c4cnccn4)CC3)nc2c1,-13,-6,-19,-1,2,12,x
CCOC(=O)c1ccc(NC(=O)c2nc[nH]c2C(=O)N[C@@H](C)C(=O)OC(C)(C)C)cc1,-8,-17,-14,43*,12,6,40
Cc1ccc(S(=O)(=O)Oc2ccc3c(c2)O/C(=C\c2cccnc2)C3=O)cc1,-26,-11,x,43*,x,8,33
CCOc1ccc2[nH]c3c(N4CCc5ccccc5C4)ncnc3c2c1,-9,-16,-8,50*,1,13,0
CCC(COC)Oc1cc(NCc2ccccc2)c2ncn(C(C)C)c2c1 (stereo unspecified),13,-3,7,44*,17,35*,9
COC(=O)CSc1nc(N)c2c3c(sc2n1)C(c1ccccc1)SC(c1ccccc1)C3 (stereo unspecified),3,-15,x,50*,x,13,32
O=C(c1ccccc1)n1c(=O)cc[nH]c1=O,1,3,16,0,6,5,x
N=c1c(-c2nc3ccccc3[nH]2)cc(C(=O)c2cccs2)nn1-c1ccccc1,-19,-12,x,52*,x,11,-1
CN(C)S(=O)(=O)c1ccc(NC(=O)CSc2nnc(-c3ccco3)n2N)cc1,-9,-6,-15,1,5,3,x
CN(C)CCNC(=O)c1cccc(-c2cnc3c(NC=O)cc(-c4cccs4)cn23)c1,x,x,3,x,1,x,x
